Screening results (PubChem BioAssay)
RAM network inh = inhibitors of the yeast RAM network. S. cerevisiae dse1pr::URA3 reporter, 5-FOA growth OD615, 2 d; analog-sensitive cbk1-as2 kinase mutant strain. inhibition, % at 50 µM. 190,000 tested, 1.8% active;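 active = inhibition above a set limit, 3 SD over mean compound inhibition, cut at about 8.4% in these data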;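 note: 0% = DMSO-only wells with no growth and 100% = 10 µM 1-NA-PP1 full growth; inhibition rescues growth on 5-FOA so higher OD means more RAM inhibition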
Yeast lifespan up = yeast lifespan extension; inhibition of the nicotinamide effect, % at 10 µM; S. cerevisiae growth with nicotinamide, OD615; deaD strain in restrictive glucose medium; AID 775; 130,000 tested, 0.68% active;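 active = inhibition above a set limit, placed 3 SD over the median of all compounds, cut at about 26% in these data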;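 note: 0% = nicotinamide-treated wells and 100% = cells grown without nicotinamide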
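Material: Modified budding yeast, DeaD strain | Medium: Restrictive glucose medium | Probe or stimulus: 1.5 mM nicotinamide | Dosing: Single dose 10 µM compound, 0.25% DMSO | Times: 48 h at 30 °C | Technique: OD615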
Insulin prom up = MIN6 insulin promoter up-regulation; AID 1625; z-score at 5 µM; MIN6 insulin promoter-GFP reporter, high-content imaging; stronger effect = higher value; 190,000 tested, 0.3% active;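 active = z-score above 3 at 5 µM with at least 500 cells counted in the well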
Insulin prom inh = TRM-6 insulin promoter activity inhibition; TRM-6 cells, insulin promoter-eGFP reporter, imaging; reporter expression induced with tamoxifen; inhibition, % at 2 µM; 130,000 tested, 0.9% active; AID 1273;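 active = inhibition above the mean plus 3 SD, with well images judged a real hit on visual review, cut at about 60% in these data, passing the limit was not always enough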
Yeast growth inh = chemicals that inhibit yeast BB579 growth in restrictive medium (lifespan-shortening candidates); S. cerevisiae BB579 growth, OD615, 48 h; 140,000 tested, 0.51% active; inhibition, % at 10 µM;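 active = inhibition above a set limit, 3 SD over the mean compound inhibition, cut at about 44% in these data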
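Material: Saccharomyces cerevisiae DeaD strain BB579, replicative lifespan model yeast; buffer or medium: CSMM-D restrictive synthetic medium containing dextrose (glucose); compound: 10 µM single dose, DMSO 0.25%; timing: 48 h compound exposure at 30 °C after 4 h preincubation; signal: turbidity as optical density at 615 nm; benchmarks: positive control amphotericin B 10 µg/mL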
Starred values were filed as active, the others as inactive; . = not tested or not shown. Hits are enriched below; roughly 3.1% of the tested compounds scored in any of these assays.

SMILES	RAM network inh	Yeast lifespan up	Insulin prom up	Insulin prom inh	Yeast growth inh
Cn1cccc1C(=O)C(=O)Nc1ccccc1C(F)(F)F	2.9	.	0.81	0.0	.
Cc1ccc(-c2nc(SCC(=O)NCCN3C(=O)CSC3=O)[nH]c2-c2ccc(C)cc2)cc1	1.6	-4.2	-0.41	-16.3	-14.8
Cc1c(C#N)c(N=CN(C)C)c(C(=O)c2ccc(Br)cc2)n1-c1ccc(Cl)cc1	3.2	-3.2	0.27	-19.4	17.7
C#CCO[C@@H]1C[C@H](n2cnc3c(NC(=O)c4ccccc4)ncnc32)O[C@@H]1CO	.	.	0.22	.	.
COC(=O)CN(C(=O)CSc1nnc(-c2cccc(OC)c2)o1)c1ccc(OC)cc1	11.1*	8.7	.	45.5	-71.9
CC(C)Cn1c(=O)c2ccccc2n2c(SCC(=O)N3c4ccccc4CC3C)nnc12 (configuration not stated)	3.4	2.6	0.12	18.9	-7.3
COC(=O)/C(=C1/Oc2cc3c(cc2S1)OCO3)C(F)(F)F	2.7	37.1*	-0.43	0.0	-58.0
CC(C)(CCl)C(=O)Nc1ccc(C(F)(F)F)cc1	0.0	.	-0.06	84.6*	.
Cc1cccc2cc(C#N)c(NCCNC(=O)COc3ccccc3)nc12	10*	.	0.63	.	.
O=C(O)C(=O)/C(=C\c1cccc2ccccc12)c1ccc2ccccc2n1	1.9	30.0*	0.07	10.0	-45.7
CN(C[C@H](CC1CCCCC1)N(C[C@H](Cc1ccccc1)N(CCc1ccccc1)N=O)N=O)N=O	11.2*	.	-1.35	.	.
COCc1nnc(SCC(=O)Nc2cccc(Cl)c2C)n1-c1ccccc1	0.0	-2.1	-0.2	.	-19.0
C=CCN1C(=O)C(Cc2ccccc2)SC1=Nc1ccc(C(=O)O)cc1 (configuration not stated)	1.7	0.7	1.5	32.4	-2.5
CN(C)c1ccc(NC(=O)Cn2c(=O)n(Cc3ccccc3)c(=O)c3ccccc32)cc1	0.5	-5.3	-0.15	.	-51.2
O=C(Cc1cccs1)NNC(=S)NC(=O)c1ccc(F)c(F)c1	-0.8	0.8	-0.24	.	-19.1
CC(=C/c1ccco1)/C=N/NC(=O)c1nnn(-c2nonc2N)c1CN(C)C	3.1	.	0.13	25.0	.
CNc1ccccc(-c2ccc3ccccc3n2)c1=O	0.0	31.9*	0.09	-15.4	-14.4
Cc1cccc(-c2nnc(SCCOc3ccc4c(C)cc(=O)oc4c3)o2)c1	2.6	-15.2	.	4.3	-31.3
Cc1cc[n+]2n1CC(O)C2 (configuration not stated)	.	.	0.21	.	.
O=C1c2ccccc2NC(c2ccc(-c3ccc(Br)cc3)o2)N1O (configuration not stated)	-1.2	-2.8	-0.03	-11.1	93.6*
CCS(=O)(=O)C1=NN2C(=N)/C(=C\c3ccc(SCc4ccco4)o3)C(=O)N=C2S1	10.9*	.	1.97	10.5	.
O=C(/C=C/Sc1ccccc1)c1ccc(Cl)cc1	1.5	27.9*	0.2	6.7	-58.1
Fc1ccc(N/N=C2/CC(c3ccccc3)Oc3ccccc32)c(F)c1 (configuration not stated)	2.8	-7.0	1.15	-16.2	86.2*
CCOc1ccc(-c2cc(CCCC(=O)NCCc3ccccc3)no2)cc1	0.6	-6.6	.	75.0*	-13.1
COC(=O)c1sccc1NC(=O)c1cnc2cc(C)nn2c1C	1.2	.	0.02	.	.
SMILES	RAM network inh	Yeast lifespan up	Insulin prom up	Insulin prom inh	Yeast growth inh
CCOC(=O)N(C)S(=O)(=O)c1ccccc1[N+](=O)[O-]	2.5	.	-0.15	.	.
Cc1ccc(NC(=O)CSc2nc3[nH]ncc3c(=O)[nH]2)c(C)c1	1.9	.	0.26	.	.
COC(=O)c1ccc2c(=O)n(CCCCCC(=O)NC(C)C)c(=O)[nH]c2c1	1.3	.	0.02	23.1	.
O=P(CO)(Cc1ccccc1)Cc1ccccc1	0.0	54.8*	0.81	6.2	-22.9
CC1CCN(c2oc(Cc3cccc4ccccc34)nc2C#N)CC1	10.1*	-20.1	-0.51	0.0	-30.6
C=CCn1c(SCC(=O)c2ccc(OC)cc2)nnc1-c1cc2cccc(OC)c2o1	10.6*	-8.5	-0.89	4.5	-35.4
COc1ccc(/C=C2\CCCC(C(=O)C(F)(F)F)=C2O)cc1	10.0*	-8.1	0.14	-31.0	-48.0
O=C(NCc1ccc2c(c1)OCO2)c1ccc(CSCc2ccc(Cl)cc2)o1	7.3	5.8	-0.53	-20.0	-32.4
CC(C)N(C(=O)Cn1c(SCC(=O)NCc2ccc3c(c2)OCO3)nc2ccccc21)C(C)C	5.1	.	0.29	-160.0	-10.1
Cc1onc(-c2c(F)cccc2Cl)c1C(=O)NC(=S)NCc1cccnc1	-0.4	1.4	-0.03	0.0	-33.6
Cc1ccc(CNC(=O)C(C)OC(=O)c2ccco2)cc1 (configuration not stated)	0.3	39.5*	-0.68	14.3	-10.4
Cc1ccc(S(=O)(=O)N(C)CC(=O)OCC(=O)c2c(N)n(C)c(=O)n(C)c2=O)cc1	1.1	-3.7	-0.76	.	8.2
